From ChEMBL document CHEMBL4725470, “Synthesis and Biological Evaluation of Pyrroloindolines as Positive Allosteric Modulators of the α1β2γ2 GABA Receptor” (ACS Med Chem Lett, 2020)
Active and inactive are the calls of the source. The calls are words filed in the database; no cut-off is given here.

How the values were obtained:
[1] = target: T1, GABA-A receptor; alpha-1/beta-2/gamma-2 (Homo sapiens) (UniProt P14867+P47870+P18507); experiment: Positive allosteric modulator activity at human alpha1beta2Sgamma2S GABA-A receptor expressed in Xenopus laevis oocytes assessed as potentiation of EC10 GABA response by two electrode voltage-clamp assay relative to control; type: cell-based; details: Oocyte
In short: (§1)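 Same sequence as the EC50 potentiation protocol: baseline GABA doses, ligand alone, 30 s incubation, then coapplication, then two GABA check doses. Here 40 μM PAM is coapplied with an EC10–15 GABA dose. The EC10–15 for each mutant receptor was verified from full GABA dose–response curves.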

[2] = target: GABA-A receptor; GABA-A site (alpha1/beta2 interface) (Homo sapiens) (UniProt P14867+P47870); experiment: Positive allosteric modulator activity at human alpha1beta2S GABA-A receptor expressed in Xenopus laevis oocytes assessed as potentiation of EC50 GABA response at 40 uM by two electrode voltage-clamp assay relative to control; type: cell-based; details: Oocyte
In short: (§2)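 Two-electrode voltage clamp in oocytes. Three GABA EC50 applications set the baseline. The test ligand alone is then given at 40 μM, followed after a 30 s incubation by GABA EC50 plus 40 μM ligand. Two further GABA EC50 doses check receptor function after modulation. Result is the percent change relative to the GABA-only baseline.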

[3] = target: T1, GABA-A receptor; alpha-1/beta-2/gamma-2 (Homo sapiens); experiment: Positive allosteric modulator activity at human alpha1beta2Sgamma2S GABA-A receptor expressed in Xenopus laevis oocytes assessed as potentiation of EC50 GABA response at 40 uM by two electrode voltage-clamp assay relative to control; type: cell-based; details: Oocyte; in short: as §2
[4] = target: T1, GABA-A receptor; alpha-1/beta-2/gamma-2 (Homo sapiens); experiment: Agonist activity at human alpha1beta2Sgamma2S GABA-A receptor expressed in Xenopus laevis oocytes by two electrode voltage-clamp assay; type: cell-based; details: Oocyte, filed as agonist
In short: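 Test ligand applied alone at 40 μM to oocytes expressing human α1β2γ2 receptors. Current read by two-electrode voltage clamp and compared with GABA EC50 responses recorded in the same sequence.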

[5] = Positive allosteric modulator activity at rat alpha1beta2gamma2L GABA-A receptor expressed in Xenopus laevis oocytes in presence of EC2-5 GABA by two-electrode voltage clamp assay; type: cell-based; details: Oocyte
[6] = target: T2, GABA-A receptor; alpha-1/beta-2/gamma-2 (Homo sapiens, UniProt P14867+P18507+P47870); experiment: Positive allosteric modulator activity at human alpha1beta2Sgamma2S GABA-A receptor expressed in Xenopus laevis oocytes in presence of EC5 GABA by two electrode voltage-clamp assay; type: cell-based, Oocyte
T2 sequence (P14867 whole entry): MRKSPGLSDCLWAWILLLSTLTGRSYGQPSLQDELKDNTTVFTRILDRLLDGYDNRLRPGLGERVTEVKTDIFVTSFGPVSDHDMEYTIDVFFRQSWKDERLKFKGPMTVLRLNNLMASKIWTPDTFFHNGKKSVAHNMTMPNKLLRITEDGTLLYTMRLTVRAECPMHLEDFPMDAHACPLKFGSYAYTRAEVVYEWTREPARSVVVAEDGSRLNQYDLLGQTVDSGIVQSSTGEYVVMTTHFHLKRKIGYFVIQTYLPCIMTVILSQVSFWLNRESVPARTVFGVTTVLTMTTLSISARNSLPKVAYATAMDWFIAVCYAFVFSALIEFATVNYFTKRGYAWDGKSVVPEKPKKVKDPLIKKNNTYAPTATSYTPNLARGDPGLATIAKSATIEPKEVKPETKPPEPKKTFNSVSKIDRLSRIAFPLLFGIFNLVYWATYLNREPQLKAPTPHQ
T2 sequence (P47870 whole entry): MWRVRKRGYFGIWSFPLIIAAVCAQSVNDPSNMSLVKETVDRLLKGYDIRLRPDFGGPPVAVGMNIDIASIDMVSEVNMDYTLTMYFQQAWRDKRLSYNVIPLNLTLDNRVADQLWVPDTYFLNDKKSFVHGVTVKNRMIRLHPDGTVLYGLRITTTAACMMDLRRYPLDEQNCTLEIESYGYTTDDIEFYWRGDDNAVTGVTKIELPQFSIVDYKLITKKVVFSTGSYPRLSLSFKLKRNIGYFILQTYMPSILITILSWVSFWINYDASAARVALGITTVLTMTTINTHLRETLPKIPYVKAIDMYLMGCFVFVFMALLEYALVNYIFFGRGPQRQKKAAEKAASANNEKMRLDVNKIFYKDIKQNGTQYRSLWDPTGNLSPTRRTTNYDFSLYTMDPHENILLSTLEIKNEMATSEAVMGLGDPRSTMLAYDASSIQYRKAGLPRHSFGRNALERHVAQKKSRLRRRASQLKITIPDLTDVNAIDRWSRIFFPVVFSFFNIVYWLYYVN
T2 sequence (P18507 whole entry): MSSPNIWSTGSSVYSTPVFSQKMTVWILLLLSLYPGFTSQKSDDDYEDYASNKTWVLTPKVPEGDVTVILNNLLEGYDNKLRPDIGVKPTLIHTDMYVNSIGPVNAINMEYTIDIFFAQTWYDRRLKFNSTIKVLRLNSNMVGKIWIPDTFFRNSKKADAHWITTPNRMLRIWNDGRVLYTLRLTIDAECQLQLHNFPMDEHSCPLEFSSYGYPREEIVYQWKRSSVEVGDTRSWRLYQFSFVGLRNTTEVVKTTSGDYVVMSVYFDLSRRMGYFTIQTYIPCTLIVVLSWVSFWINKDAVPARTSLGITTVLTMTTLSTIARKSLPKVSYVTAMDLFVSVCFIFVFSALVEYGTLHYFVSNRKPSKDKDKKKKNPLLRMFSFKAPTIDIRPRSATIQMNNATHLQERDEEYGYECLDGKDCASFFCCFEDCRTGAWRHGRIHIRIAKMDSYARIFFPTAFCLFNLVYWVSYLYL
In short: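 Modulator dose–response with each concentration coapplied with GABA EC5. The peak current at GABA EC5 alone was subtracted from all responses, and the EC50 was taken from the fitted curve.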

[7] = target: T1, GABA-A receptor; alpha-1/beta-2/gamma-2 (Homo sapiens); experiment: Positive allosteric modulator activity at human alpha1beta2Sgamma2S GABA-A receptor expressed in Xenopus laevis oocytes in presence of EC50 GABA by two electrode voltage-clamp assay; type: cell-based; details: Oocyte, filed as positive allosteric modulator
Oocyte [8] = experiment: Positive allosteric modulator activity at human GABA-A receptor alpha1beta2Sgamma2S H129R mutant expressed in Xenopus laevis oocytes assessed as potentiation of EC10 GABA response by two electrode voltage-clamp assay relative to control; type: cell-based; details: filed as positive allosteric modulator; in short: as §1
Oocyte [9] = experiment: Positive allosteric modulator activity at human GABA-A receptor alpha1beta2Sgamma2S Y209Q mutant expressed in Xenopus laevis oocytes assessed as potentiation of EC10 GABA response by two electrode voltage-clamp assay relative to control; type: cell-based; details: filed as positive allosteric modulator; in short: as §1
Oocyte [10] = experiment: Positive allosteric modulator activity at human GABA-A receptor alpha1beta2Sgamma2S Q88C mutant expressed in Xenopus laevis oocytes assessed as potentiation of EC10 GABA response by two electrode voltage-clamp assay relative to control; type: cell-based; details: filed as positive allosteric modulator; in short: as §1
Oocyte [11] = experiment: Positive allosteric modulator activity at human GABA-A receptor alpha1beta2Sgamma2S S297I/N289I/S319I triple mutant expressed in Xenopus laevis oocytes assessed as potentiation of EC10 GABA response by two electrode voltage-clamp assay relative to control; type: cell-based; in short: as §1
[12] = filed as positive allosteric modulator

Structure (SMILES): CO[C@]12CCN(C)[C@@]1(c1ccccc1)N(C)c1ccccc12
- Activity [1]: 21%

Structure (SMILES): CN1CC[C@@]2(O)c3ccccc3N(C)[C@@]12c1ccccc1
- Activity [2]: 9.2%

Structure (SMILES): CN1CC[C@]2(O)c3cc(C(F)(F)F)ccc3N(C)[C@]12c1ccccc1
- Activity [1, 12]: 108%

Structure (SMILES): CN1CC[C@@]2(O)c3ccccc3N(C)[C@@]12c1ccc(Br)cc1
- Activity [1, 12]: 155%

Structure (SMILES): CN1c2ccccc2[C@@]2(O)CCN[C@@]12c1ccccc1
- Activity [1, 12]: 41%

Structure (SMILES): CN1CC[C@]2(O)c3ccccc3N(C)[C@]12c1ccccc1 [listing 1 of 2 here]
- Activity [3]: 16%
- Activity [2]: 17%
- Activity [1, 12]: 125%

Structure (SMILES): COc1ccc([C@@]23N(C)CC[C@]2(O)c2ccccc2N3C)cc1 (racemic)
- Activity [1]: inactive

Structure (SMILES): COc1ccc2c(c1)[C@@]1(O)CCN(C)[C@@]1(c1ccccc1)N2C
- Activity [1]: 17%

Structure (SMILES): CN1CC[C@]2(O)c3cc(I)ccc3N(C)[C@]12c1ccccc1
- Activity [1, 12]: 231%
- Activity [4]: Active

Structure (SMILES): CCN(CC)CCN1C(=O)CN=C(c2ccccc2F)c2cc(Cl)ccc21 [FLURAZEPAM]
- EC50 [5]: 270 nM

Structure (SMILES): CN1CC[C@]2(F)c3ccccc3N(C)[C@]12c1ccccc1
- Activity [1, 12]: 100%

Structure (SMILES): CN1CC[C@@]2(O)c3cc(N4CCOCC4)ccc3N(C)[C@@]12c1ccccc1
- Activity [1]: -4.8%

Structure (SMILES): CN1CC[C@]2(O)c3ccccc3N(C)[C@]12c1ccc(Br)cc1
- Activity [1, 12]: 98%

Structure (SMILES): CN1CC[C@]2(O)c3cc(Br)ccc3N(C)[C@]12c1ccccc1
- Activity [1, 12]: 213%
- Activity [4]: Active

Structure (SMILES): CN1CC[C@]2(O)c3ccccc3N(C)[C@]12c1ccccc1 [listing 2 of 2 here]
- EC50 [6]: 110000 nM

Structure (SMILES): Cc1ccc(-c2nc3ccc(C)cn3c2CC(=O)N(C)C)cc1 [ZOLPIDEM]
- EC50 [5]: 340 nM

Structure (SMILES): CN1c2ccccc2[C@@]2(O)CCN(C(=O)OCc3ccccc3)[C@@]12c1ccccc1
- Activity [1]: 9.6%

Structure (SMILES): CN1CC[C@]2(O)c3ccccc3N(C)[C@]12c1ccccc1 (racemic)
- Activity [7]: Active
- Activity [3]: 17%
- Activity [2]: 28%
- Activity [1, 12]: 62%
- Activity (Oocyte [8]): Active
- Activity (Oocyte [9]): Active
- Activity (Oocyte [10]): Active
- Activity (Oocyte [11]): 1%
